The source made the active and inactive calls.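 Rule for the calls: active = fitted curve reaching 35% inhibition at both 405 and 600 nm absorbance, in duplicate, within twice the top valid dose; inactive = the rest, including signal rising instead of falling.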
test system: not listed separately; test: bacterial growth inhibition with EDDHA chelator – absorbance 405 nm, dry powder, set 2, dose response (AID 624011); conditions: P. aeruginosa + EDDHA, pyoverdine absorbance 405 nm, 24-30 h; at 50 µM (top of the series)
Method in brief: (§1)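 Assay system: P. aeruginosa ATCC 15692 cells | Quantity: Bacterial inoculum at final OD600 of 0.0000005 | Buffer or medium: Succinate-based M9 minimal medium, pH 7.0 | Compound dosing: 3-fold dilution series, 10 mM stock | Timing: Bacterial growth with compound 24-30 h at 37 °C, humidified | Signal: Absorbance at 405 nm reflecting pyoverdine production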

SMILES | activity change, negative = inhibition
N#CC(c1cccc(Cl)n1)c1ccc(Cl)cc1Cl (configuration not stated) | -12.6% (inactive)
N#CC(c1cccc(Cl)n1)c1ccccc1OC(F)(F)F (configuration not stated) | -13.5% (inactive)
CCCCC(C#N)c1ccc(C(F)(F)F)cc1 (configuration not stated) | -7.42% (inactive)
CCCCC(C#N)c1ccccc1OC(F)(F)F (configuration not stated) | 1.13% (inactive)
N#Cc1cccc(C(C#N)c2ccccc2OC(F)(F)F)n1 (configuration not stated) | 4.18% (inactive)
N#CC(c1ccc(Cl)cc1Cl)c1ncccc1Cl (configuration not stated) | 5.69% (inactive)
N#CC(c1ccc(C(F)(F)F)c(Cl)n1)c1ccc(Cl)cc1Cl (configuration not stated) | 5.25% (inactive)
CCCCC(C#N)c1ccc(Cl)cc1F (configuration not stated) | -9.53% (inactive)
CCCCC(C#N)c1ccc(Cl)cc1Cl (configuration not stated) | 4.33% (inactive)
N#Cc1ccc(C(C#N)c2ccc(Cl)cc2)nc1 (configuration not stated) | -6.67% (inactive)
CC(C)CC(C#N)c1ccc(Cl)cc1 (configuration not stated) | 1.37% (inactive)
N#CC(c1ccc(Cl)cc1)c1ccc(C(F)(F)F)cn1 (configuration not stated) | 5.88% (inactive)
N#CC(c1ccc(C(F)(F)F)c(Cl)n1)c1ccccc1OC(F)(F)F (configuration not stated) | 2.22% (inactive)
N#Cc1cccc(C(C#N)c2ccc(Cl)cc2)n1 (configuration not stated) | -11.7% (inactive)
N#CC(c1ccc(C(F)(F)F)cc1)c1cccc(C(F)(F)F)n1 (configuration not stated) | 0.339% (inactive)
Cc1ccc(C(C#N)c2ccc(Cl)cc2)nc1 (configuration not stated) | -6.12% (inactive)
N#CC(c1ccc(C(F)(F)F)c(Cl)n1)c1ccc(Cl)cc1F (configuration not stated) | -8.56% (inactive)
CCCCC(C#N)c1ccc(F)cc1 (configuration not stated) | -8.06% (inactive)
N#CC(c1ccc(Cl)cc1)c1ccc(C(F)(F)F)c(Cl)n1 (configuration not stated) | 1.79% (inactive)
CC(C#N)(c1ccc(Cl)cc1)c1ccc(C(F)(F)F)cn1 (configuration not stated) | -3.64% (inactive)
CCCCC(C#N)c1ccc(Cl)cc1 (configuration not stated) | -0.942% (inactive)
N#Cc1ccc(C(C#N)c2ccc(Cl)cc2Cl)nc1 (configuration not stated) | 3.9% (inactive)
N#CC(c1ccc(C(F)(F)F)cc1)c1cccc(Cl)n1 (configuration not stated) | -7.8% (inactive)
N#CC(c1cccc(C(F)(F)F)n1)c1ccccc1OC(F)(F)F (configuration not stated) | -5.85% (inactive)
N#CC(CC1CC1)c1ccc(Cl)cc1 (configuration not stated) | -6.92% (inactive)
N#CC(c1ccc(C(F)(F)F)cc1)c1ccc(C(F)(F)F)c(Cl)n1 (configuration not stated) | 0.565% (inactive)
N#Cc1cccc(C(C#N)c2ccc(Cl)cc2Cl)n1 (configuration not stated) | -7.16% (inactive)
CCCC(C#N)c1ccc(Cl)cc1 (configuration not stated) | 1.22% (inactive)
Cc1ccc(C(C#N)c2ccccc2OC(F)(F)F)nc1C#N (configuration not stated) | 1.92% (inactive)
Cc1ccc(C(C#N)c2ccc(Cl)cc2)nc1C#N (configuration not stated) | -8.79% (inactive)

test system: P. aeruginosa + EDDHA, pyoverdine absorbance 405 nm, 24-30 h; test: as above; conditions: not given
Method in brief: as §1

SMILES | AC35
N#CC(c1ccc(Cl)cc1)c1cccc(C(F)(F)F)n1 (configuration not stated) | 7.35 µM
N#CC(c1ccc(Cl)cc1)c1ncccc1Cl (configuration not stated) | 33.6 µM
N#CC(c1cccc(C(F)(F)F)n1)c1ccc(Cl)cc1F (configuration not stated) | 26.2 µM
N#CC(c1ccc(F)cc1)c1cccc(C(F)(F)F)n1 (configuration not stated) | 17.6 µM
COc1cccc(C(C#N)c2ccc(F)cc2)n1 (configuration not stated) | > 50 µM (inactive)
N#CC(c1ccc(Cl)cc1)c1cccc(Cl)n1 (configuration not stated) | 18 µM
N#CC(c1cccc(Cl)n1)c1ccc(Cl)cc1F (configuration not stated) | 19.6 µM
